# Bioassay records (PubChem BioAssay)
# Compounds with a hit are over-represented: about 2% of the library has one in this group of screens.
# UHRF1 binding: UHRF1 methyl-DNA binding inhibition. inhibition, % at 4.4 µM. AID 687016. hit rate 0.75% among 370,000. UHRF1 binding to methylated oligo, TR-FRET; in the data active = inhibition above about 21%;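 also: UHRF1 SRA domain binding a hemimethylated CpG hairpin DNA probe; 0% = median of test compound wells and 100% = reference inhibitor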
# Target sequence (Q96T88 whole entry, looked up, the tested form may be a part): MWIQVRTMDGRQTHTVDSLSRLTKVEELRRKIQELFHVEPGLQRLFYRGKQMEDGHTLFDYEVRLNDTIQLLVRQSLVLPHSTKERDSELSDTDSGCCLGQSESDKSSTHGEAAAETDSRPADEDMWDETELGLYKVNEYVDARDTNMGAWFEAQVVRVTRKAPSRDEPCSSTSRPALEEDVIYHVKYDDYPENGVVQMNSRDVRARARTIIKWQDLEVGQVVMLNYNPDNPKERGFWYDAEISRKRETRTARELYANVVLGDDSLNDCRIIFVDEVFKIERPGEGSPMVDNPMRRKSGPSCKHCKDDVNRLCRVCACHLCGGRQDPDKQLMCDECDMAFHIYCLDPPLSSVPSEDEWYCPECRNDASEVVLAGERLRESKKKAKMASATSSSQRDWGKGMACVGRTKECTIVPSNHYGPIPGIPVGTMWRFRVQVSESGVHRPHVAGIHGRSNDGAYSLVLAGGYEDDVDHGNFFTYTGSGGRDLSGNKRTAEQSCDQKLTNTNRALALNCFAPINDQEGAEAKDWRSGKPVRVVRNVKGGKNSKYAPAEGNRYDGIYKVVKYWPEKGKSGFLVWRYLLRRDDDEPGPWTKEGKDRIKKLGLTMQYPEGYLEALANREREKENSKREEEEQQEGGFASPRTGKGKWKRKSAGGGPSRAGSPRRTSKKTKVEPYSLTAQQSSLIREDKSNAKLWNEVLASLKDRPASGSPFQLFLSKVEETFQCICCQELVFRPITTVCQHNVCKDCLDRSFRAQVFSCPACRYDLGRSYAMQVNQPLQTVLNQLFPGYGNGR
# MBD2 inh: blocks human MBD2 binding to methylated DNA; TR-FRET, MBD2 binding to methylated oligonucleotide; hit rate 0.31% among 370,000; inhibition, % at 4.4 µM; Q9UBB5; AID 686964; in the data active = inhibition above about 13%
# LEDGF integ inh: blocks HIV-1 LEDGF/p75-dependent DNA integration | TR-FRET IN-LEDGF/p75 DNA integration, Eu/Cy5 | inhibition, % at 3.7 µM | hit rate 0.64% among 370,000 | AID 743269;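 active = inhibition above the screen-wide mean plus 3 SD, cut at about 13% in these data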;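 also: signal is the Cy5 over europium emission ratio at 671 and 618 nm; 0% = plate median of compound wells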
# ASAP1 GAP inh: blocks human ASAP1-stimulated Arf1 GTP hydrolysis; Q9ULH1; inhibition, % at 16.5 µM; GDP FP detection; hit rate 0.19% among 360,000; in the data active = inhibition above about 25%;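 also: 0% = vehicle with enzyme and substrate and 100% = no enzyme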
# ARFGAP1 inhibitor: rat ARFGAP1 inhibition. inhibition, % at 16.5 µM. Arfgap1-stimulated ARF1 GTP hydrolysis, GDP FP detection. AID 651572. Q62848. hit rate 0.26% among 360,000;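 active = inhibition above a per-plate limit, mean inhibition of low control wells plus 3 SD, cut at about 25% in these data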;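 also: 0% = DMSO wells with enzyme and 100% = wells lacking Arfgap1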
#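 Repeats: one replicate per compound; assay system: rat Arfgap1 catalytic domain, aa 1-136; times: enzyme reaction 120 min at 25 °C after 20 min preincubation; detection: FP of antibody-bound GDP Alexa 633 tracer, ex 620/em 688 nm; benchmarks: high control wells lacking Arfgap1, low control full reaction with DMSO; reagent: human ARF1(Δ1-17)-GTP substrate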
# TDP2 absorb: blocks human TDP2 phosphodiesterase activity. hit rate 0.34% among 370,000. recombinant TDP2, T5PNP hydrolysis, p-nitrophenol absorbance 415 nm. inhibition, % at 12.8 µM. O95551;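 active = inhibition above the mean of all tested compounds plus 3 SD, set per campaign, cut at about 25% in these data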;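 also: 0% = DMSO with enzyme and 100% = buffer with substrate but no TDP2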
#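 test system = human TDP2 enzyme | input = TDP2 enzyme at 120 nM final | medium = 50 mM Tris-HCl pH 7.5 with Mg2+, KCl, DTT, BSA | also added = T5PNP substrate, 5 mM | times = 2 h at 37 °C | technique = epi absorbance | benchmarks = high control without enzyme, low control DMSO plus TDP2 | replication = each compound tested once, singlicate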
# Active calls of the source: *; · = not tested or not shown.
SMILES,UHRF1 binding,MBD2 inh,LEDGF integ inh,ASAP1 GAP inh,ARFGAP1 inhibitor,TDP2 absorb
CC(C)C(C(=O)NC1CCCC1)N(CC1CCCO1)C(=O)CNS(=O)(=O)c1ccc(F)cc1 (centres undefined),28.2*,-2.6,1.9,-5.1,15.6,4.2
O=S(=O)(c1ccc2nc(Nc3ccccc3)ccc2c1)N1CCCCC1,23.4*,11.4,-1.6,10.4,13.9,-3.2
CNC(=S)N/N=C/c1c(Cl)cccc1Cl,-3.5,-6.9,2.3,-4.9,13.8,8.8
CCOc1ccccc1CNc1ccc(O)cc1,16.7,6.9,25.3*,-11.1,1.3,25.8*
Cc1ccc(S(=O)(=O)NCC(=O)OCC(=O)Nc2cccc(S(=O)(=O)N3CCOCC3)c2)cc1,0.4,-1.8,26.9*,-21.0,1.9,-9.8
CC1(C)CC(=O)C=C(c2n[nH]nc2-c2ccccc2)C1,-1.1,1.0,-5.8,-4.9,8.0,7.9
CCOC(=O)c1c(NC(=O)C2CCCO2)sc(C(N)=O)c1C (centres undefined),-1.6,-4.0,0.5,-6.1,4.6,-4.8
O=C1CCCCC1Nc1ccc(Cl)cc1 (centres undefined),8.2,-1.5,2.2,-1.5,-4.0,4.3
Cc1cccc(OCC(=O)Nc2ccc3oc(=O)ccc3c2)c1,3.7,3.2,0.6,-9.1,-1.4,-18.3
CCNC(=O)NC(=O)C(C)OC(=O)C(C)(C)Oc1ccc(Cl)cc1 (centres undefined),25.9*,6.6,-1.7,-2.6,11.2,13.1
COc1ccc(-c2[nH]ncc2CN(C)CC2CCCCO2)cc1F (centres undefined),0.4,-0.9,-3.0,12.3,7.8,-7.8
Cc1ccc(C=C2C(=O)c3ccccc3C2=O)o1,9.7,-1.5,8.2,-0.5,-5.7,10.4
CCOc1ccc(S(=O)(=O)N(CC(=O)N/N=C/c2ccc(-c3ccc([N+](=O)[O-])cc3)o2)c2ccccc2)cc1,28.0*,11.7,5.7,2.6,-2.8,-15.1
Cc1cccc(N=[N+]([O-])c2cccc(C)n2)n1,41.8*,-2.4,5.2,0.9,4.2,0.6
C[C@H]1COc2cc(N3CC[C@H](O)C3)ccc2S(=O)(=O)N1,62.4*,2.5,-5.4,13.8,7.0,-8.0
CCOC(=O)c1ccc(N=Nc2c(C)[nH]n(-c3ccccc3)c2=O)cc1,-1.7,1.6,0.3,5.8,-4.2,-10.2
CCc1ccc(NC(=O)CSc2nc3c(c(=O)n(C)c(=O)n3C)n2C)cc1,-1.7,-0.8,-3.9,3.1,6.2,1.3
Cc1ccc(NC(=O)CN(Cc2ccco2)Cc2ccccc2O)cc1C,1.2,-1.8,1.7,1.5,10.7,-22.4
C=CCN(CC#CC(=C)C)Cc1ccccc1,0.4,-2.2,-1.8,·,·,3.9
COc1cccc2cc3c(nc12)C[C@@H]1CCCC(=O)N2CCC[C@@]12C3,-3.1,-7.4,6.6,·,·,1.0
O=S(=O)(NCc1ccc2c(c1)OCO2)c1ccc2c(c1)oc1ccccc12,29.4*,2.6,0.6,9.9,-3.2,3.1
CN(C1=C(NC(=O)c2ccccc2)C(=O)c2ccccc2C1=O)C1CCS(=O)(=O)C1 (centres undefined),-9.5,-11.8,11.2,18.3,6.7,32.5*
CCOC(=O)c1cnc2ccccc2c1Nc1ccc(C(=O)O)cc1,25.6*,2.8,-0.8,-7.4,-12.5,-1.2
CCCCCCCCN1C(=O)[C@@H](CC(=O)N2CCN(C(=O)C3CC3)CC2)C[C@@]2(C(=O)OC)C1=C[C@H](C(C)C)O[C@@H]2C1CC1,2.0,-1.4,1.1,·,·,-8.8
COc1ccc(CNS(=O)(=O)/C=C/c2cc(C)ccc2CNC(=O)OC(C)(C)C)cc1,-1.6,-4.6,4.2,·,·,10.1
SMILES,UHRF1 binding,MBD2 inh,LEDGF integ inh,ASAP1 GAP inh,ARFGAP1 inhibitor,TDP2 absorb
CN(CCO)C1CN(Cc2cn(Cc3ccccc3F)nn2)S(=O)(=O)C1 (centres undefined),0.1,0.7,4.2,·,·,1.9
COC(=O)CSC1=C(C#N)C(c2ccc(Cl)cc2)C(C(=O)OC)C(=O)N1 (centres undefined),22.6*,11.2,1.2,7.3,4.0,13.9
COCCNC(=S)Nc1ccc(S(=O)(=O)Nc2cnc3ccccc3n2)cc1,36.6*,1.4,-1.8,9.3,-0.6,-3.2
NC(=O)CSc1nc2cc([N+](=O)[O-])ccc2n1-c1cccc(C(F)(F)F)c1,-2.0,-1.0,0.8,-2.0,1.4,-1.6
O=C(c1ccco1)N1CCN(C(c2cccs2)c2nnnn2C2CCCCC2)CC1 (centres undefined),86.0*,3.8,1.9,5.8,13.4,5.9
O=C(CBr)c1ccc([N+](=O)[O-])c(CS(=O)(=O)c2ccc(Cl)cc2)c1,70.4*,-6.7,-2.6,-16.2,2.4,0.1
O=C(NCc1ccc(F)cc1)c1ccc(NC(=O)C2CCCO2)cc1 (centres undefined),38.1*,1.6,-1.4,-13.8,5.0,22.7
COc1ccc(CNC(=O)CSc2nc3ccccc3n2C(C)=O)cc1,23.7*,7.3,5.3,-9.1,5.1,-13.0
Cc1ccc(N2NC(=O)/C(=C/c3ccc(-c4ccc(Cl)c(C(=O)O)c4)o3)C2=O)cc1,-0.7,-5.2,2.4,2.7,11.1,-3.9
CCCCC(=O)/C=C/n1c(=S)oc2ccccc21,22.7*,8.5,-1.7,-10.6,-3.0,3.5
COc1ccc(NC(=O)c2cn(-c3ccccc3)nc2-c2cc3ccccc3o2)cc1,-2.2,-3.2,-0.3,28.7*,10.0,-3.1
O=C(COC(=O)c1ccc([N+](=O)[O-])s1)c1ccc[nH]1,-3.3,2.5,3.5,-11.6,-11.1,35.1*
Cc1ccc(C(=O)CCC(=O)Nc2ccc(C)cn2)cc1,28.9*,-4.2,4.5,-14.9,-2.3,-18.5
O=C(Cc1cccs1)N(c1ccc(F)cc1)C1(C(=O)NC2CCCCC2)CCCC1,26.9*,3.5,0.5,-4.4,-2.3,3.5
CCN(CC)C(=O)Oc1ccc2c(c1)O/C(=C\c1ccco1)C2=O,5.3,4.1,2.0,5.5,7.8,-6.3
CN(C)C(=O)c1cn(-c2ccccc2)nc1-c1cccs1,0.6,-0.2,17.3*,-5.5,-1.1,-3.6
COC(=O)[C@]12C[C@H](CC(=O)N3CCSCC3)C(=O)N(Cc3ccccc3)C1=C[C@H](COCc1ccccc1)O[C@@H]2C,0.8,1.9,-0.6,·,·,11.0
O=C1C2C3C=CC(CC3)C2C(=O)N1c1nccs1 (centres undefined),20.8*,6.0,-0.3,7.9,-3.3,-4.6
COC(=O)[C@]12C[C@H](CC(=O)NCCc3ccccc3OC)C(=O)N(Cc3cccc4ccccc34)C1=C[C@H](COCc1ccccc1)O[C@@H]2C,-0.5,0.5,-4.5,·,·,-2.8
CCCCNC(=O)C[C@@H]1C[C@@]2(C(=O)OCC)CCC=C2N(Cc2ccc3c(c2)OCO3)C1=O,21.3*,7.1,-1.8,-3.4,0.1,2.3
CC(C)Cc1nnc(NC(=O)c2cccc(S(=O)(=O)N3CCOCC3)c2)s1,1.4,-0.2,1.5,-10.8,-6.8,-9.7
O=C(Cc1cccs1)Nc1ccc(Cl)cc1,2.7,0.4,1.5,-15.2,5.6,-3.6
Cc1ccc(CN2CCCCC(NC(=O)c3ccc(-c4ccccc4)cc3)C2=O)cc1 (centres undefined),-0.3,-2.5,-1.1,·,·,-4.3
